Reference: ChEMBL document CHEMBL5104213, “Evaluation of the effect of a cell penetrating peptide (TAT) towards tailoring the targeting efficacy and tumor uptake of porphyrin” (RSC Med Chem, 2022)
pIC50: −log10 of the molar value. Activity calls are given as the source filed them. No cut-off for these calls is given here.

Assays:
[1] = Drug uptake in tumor of iv dosed Swiss mouse infected with mouse HSDM1C1 cells administered with radiolabeled Gallium-68 measured after 60 mins; format: ADME, organism-based, Neoplasm; conditions: in vivo, 1 h
How it was run: (§1)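 Fibrosarcoma grown from ~10⁶ HSDM1C1 cells injected subcutaneously on the dorsum, used at ~1 cm tumour diameter; 20–25 g Swiss mice. ⁶⁸Ga-labelled, Sep-Pak-purified preparation (~100 μCi, 3.7 MBq, 150 μL, saline) given i.v. via tail vein. Killed by CO₂ at 30 or 60 min, n = 3; blood by cardiac puncture, organs excised, washed, weighed and counted by NaI(Tl); % IA per g.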

[2] = Drug uptake in kidney of iv dosed Swiss mouse infected with mouse HSDM1C1 cells administered with radiolabeled Gallium-68 measured after 60 mins; format: ADME, organism-based; conditions: in vivo, 1 h; how it was run: as §1
[3] = Drug uptake in lung of iv dosed Swiss mouse infected with mouse HSDM1C1 cells administered with radiolabeled Gallium-68 measured after 60 mins; format: ADME, organism-based; conditions: in vivo, 1 h; how it was run: as §1
[4] = Drug uptake in tumor of iv dosed Swiss mouse infected with mouse HSDM1C1 cells administered with radiolabeled Gallium-68 measured after 30 mins; format: ADME, organism-based, Neoplasm; conditions: in vivo, 0.5 h; how it was run: as §1
[5] = Drug uptake in lung of iv dosed Swiss mouse infected with mouse HSDM1C1 cells administered with radiolabeled Gallium-68 measured after 30 mins; format: ADME, organism-based; conditions: in vivo, 0.5 h; how it was run: as §1
[6] = Drug uptake in blood of iv dosed Swiss mouse infected with mouse HSDM1C1 cells administered with radiolabeled Gallium-68 measured after 30 mins; format: ADME, organism-based; conditions: in vivo, 0.5 h; how it was run: as §1
[7] = system: A549; assay: Cytotoxicity against human A549 cells assessed as cell growth inhibition at 0.5 to 10 uM incubated for 24 hrs under dark condition by MTT assay; format: functional, cell-based; conditions: dose 0.5-10 µM, DDE = dose-dependent effect
How it was run: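 A549 in DMEM/10% FBS, 7 × 10³ cells/well seeded, overnight at 37 °C, 5% CO₂; treated at 0.5, 1, 2.5, 5, 10 μM without light, buffer control, n = 6. After 24 h, MTT added to a final 0.5 mg mL⁻¹ for 4 h; formazan dissolved in DMSO, A570 read with 660 nm reference; % dead cells calculated against vehicle control.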

[8] = Drug uptake in liver of iv dosed Swiss mouse infected with mouse HSDM1C1 cells administered with radiolabeled Gallium-68 measured after 30 mins; format: ADME, organism-based; conditions: in vivo, 0.5 h; how it was run: as §1
[9] = system: A549; assay: Cytotoxicity against human A549 cells assessed as cell growth inhibition at 0.5 uM incubated for 24 hrs under light exposure by MTT assay; format: functional, cell-based
How it was run: (§2)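 A549 plated as for MTT, incubated with compound (0.5 or 1 μM) for 6 h, then irradiated by LED at 42 W m⁻² for 90 min (0.02 kJ cm⁻²). Cells then held 18 h at room temperature and assayed by MTT. Controls were light without compound and compound without light.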

[10] = Octanol-water partition coefficient, logP of the compound; format: physicochemical
How it was run: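 ⁶⁸Ga-labelled preparation (100 μL) added to octanol (1.0 mL) and water (900 μL), mixed, centrifuged 2500 rpm for 5 min. Aliquots of each layer counted by NaI(Tl); log P taken as log of organic/aqueous count ratio.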

[11] = Drug uptake in kidney of iv dosed Swiss mouse infected with mouse HSDM1C1 cells administered with radiolabeled Gallium-68 measured after 30 mins; format: ADME, organism-based; conditions: in vivo, 0.5 h; how it was run: as §1
[12] = system: A549; assay: Cytotoxicity against human A549 cells assessed as cell growth inhibition incubated for 24 hrs under light exposure by MTT assay; format: functional, cell-based; conditions: A549, 24 h
How it was run: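 Photocytotoxicity IC₅₀ determination in A549 cells: 6 h compound exposure at 0.1, 0.5, 1, 2.5, 5.0, 10.0, 20.0 μM, then LED light dose of 0.02 kJ cm⁻² and 18 h post-irradiation incubation before MTT read-out. % cell death plotted against log concentration (nM) to derive IC₅₀.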

[13] = Drug uptake in liver of iv dosed Swiss mouse infected with mouse HSDM1C1 cells administered with radiolabeled Gallium-68 measured after 60 mins; format: ADME, organism-based; conditions: in vivo, 1 h; how it was run: as §1
[14] = Drug uptake in blood of iv dosed Swiss mouse infected with mouse HSDM1C1 cells administered with radiolabeled Gallium-68 measured after 60 mins; format: ADME, organism-based; conditions: in vivo, 1 h; how it was run: as §1
[15] = Drug uptake in spleen of iv dosed Swiss mouse infected with mouse HSDM1C1 cells administered with radiolabeled Gallium-68 measured after 60 mins; format: ADME, organism-based; conditions: in vivo, 1 h; how it was run: as §1
[16] = Drug uptake in spleen of iv dosed Swiss mouse infected with mouse HSDM1C1 cells administered with radiolabeled Gallium-68 measured after 30 mins; format: ADME, organism-based; conditions: in vivo, 0.5 h; how it was run: as §1
[17] = system: A549; assay: Cytotoxicity against human A549 cells assessed as cell growth inhibition at 1 uM incubated for 24 hrs under light exposure by MTT assay; format: functional, cell-based; how it was run: as §2

What does the source list for `O=C(O)COc1ccc(-c2c3nc(c(-c4ccc(OCC(=O)O)cc4)c4ccc([nH]4)c(-c4ccc(OCC(=O)O)cc4)c4nc(c(-c5ccc(O)cc5)c5ccc2[nH]5)C=C4)C=C3)cc1`?
Ct [1]: 2.45%; Ct [2]: 3.35%; Ct [3]: 5.33%; Ct [4]: 2.53%; Ct [5]: 8.87%; Ct [6]: 9.97%; Activity [7]: Dde; Ct [8]: 23.46%; Activity [9]: Active; logP [10]: -1.54; Ct [11]: 4.78%; pIC50 [12]: 5.25; Ct [13]: 15.11%; Ct [14]: 6.87%; Ct [15]: 3.23%; Ct [16]: 5.52%; Activity [17]: Active
